The record followed here is ChEMBL document CHEMBL3098028, “Synthesis and in vitro and in vivo pharmacological evaluation of new 4-aminoquinoline-based compounds” (ACS Med Chem Lett, 2013).

Data set [1] concerns Mus musculus. Briefly: AUC (0 to infinity) in C57BL/6 mouse at 5 mg/kg, iv. The format is ADME, organism-based, Plasma. Details: dose 5 mg/kg, route intravenous, time infinity; call rule not given here. The note with it: in vivo. An outline of the steps: (§1)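 Healthy male C57/BL6 mice received a single intravenous dose (2.5 or 5.0 mg/kg) or oral dose (20 or 40 mg/kg). Plasma concentrations were followed over time to give AUC0-∞ in min·μmol/L, alongside t1/2, CL, Vd, Vss, Cmax, Tmax and oral bioavailability. Values are means of five animals.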

Data set [2] can be described thus: Drug metabolism in hepatocytes (unknown origin) assessed as 2-(5-((4-chlorophenyl)(2-(7-chloroquinolin-4-ylamino)ethylamino)methyl)-1H-tetrazol-1-yl)-2-methylpropan-1-ol level at 5 uM after 6 hrs by LC-MS/MS analysis. The format is ADME, cell-based, Hepatocyte.
The target in a further data set is T1, Cytochrome P450 2A6 (Homo sapiens, UniProt P11509).
T1 sequence (P11509 whole entry): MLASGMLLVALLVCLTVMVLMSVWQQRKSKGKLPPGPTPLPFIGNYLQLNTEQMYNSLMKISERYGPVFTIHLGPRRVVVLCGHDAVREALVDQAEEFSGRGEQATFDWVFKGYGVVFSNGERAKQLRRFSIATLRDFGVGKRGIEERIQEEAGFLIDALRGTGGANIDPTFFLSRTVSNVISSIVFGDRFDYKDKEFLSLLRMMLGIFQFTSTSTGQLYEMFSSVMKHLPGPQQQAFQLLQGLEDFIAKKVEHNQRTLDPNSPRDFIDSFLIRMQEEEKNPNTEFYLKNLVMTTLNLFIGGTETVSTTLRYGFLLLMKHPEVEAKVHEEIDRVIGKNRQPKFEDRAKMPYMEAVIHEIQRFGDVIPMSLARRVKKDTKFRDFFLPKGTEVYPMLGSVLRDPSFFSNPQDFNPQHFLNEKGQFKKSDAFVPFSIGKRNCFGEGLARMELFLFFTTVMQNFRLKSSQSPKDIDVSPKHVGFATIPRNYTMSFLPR
Briefly: Inhibition of CYP2A6 in human liver microsomes assessed as coumarin 7-hydroxylation after 20 mins by LC-MS/MS analysis. The format is ADME.

For data set [3], the system named is Liver microsome. Briefly: Drug metabolism in rat liver microsomes assessed as 2-(5-((4-chlorophenyl)(2-(7-chloroquinolin-4-ylamino)ethylamino)methyl)-1H-tetrazol-1-yl)-2-methylpropan-1-ol level at 5 uM after 1 hr by LC-MS/MS analysis. It is filed as ADME. (In general: Liver microsomes are vesicles of endoplasmic reticulum, rich in cytochrome P450 enzymes.)
The test system of data set [4] is Plasmodium falciparum. Briefly: Antiplasmodial activity against chloroquine-sensitive Plasmodium falciparum 3D7 after 24 hrs by [3H]hypoxanthine incorporation assay. The format is functional, organism-based. An outline of the steps: (§2)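 Antiplasmodial testing was done at the Swiss Tropical and Public Health Institute. Chloroquine, the reference drug, was tested as its diphosphate salt.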

The next data set concerns the target Cytochrome P450 2C9 (Homo sapiens, UniProt P11712). Briefly: Inhibition of CYP2C9 in human liver microsomes assessed as diclofenac 4'-hydroxylation after 20 mins by LC-MS/MS analysis. The format is ADME.
Data set [5] has as its system Liver microsome. Briefly: Drug metabolism in human liver microsomes assessed as 4-(2-((1-tert-butyl-1H-tetrazol-5-yl)(4-chlorophenyl)methylamino)ethylamino)-7-chloroquinoline 1-oxide level at 5 uM after 1 hr by LC-MS/MS analysis. The format is ADME.
For the next data set, the target named is Cytochrome P450 2E1 (Homo sapiens, UniProt P05181). As to the kind of experiment: Inhibition of CYP2E1 in human liver microsomes assessed as chlorzoxazone 6-hydroxylation after 20 mins by LC-MS/MS analysis. The format is ADME.
Cytochrome P450 2E1, sequence (P05181 whole entry): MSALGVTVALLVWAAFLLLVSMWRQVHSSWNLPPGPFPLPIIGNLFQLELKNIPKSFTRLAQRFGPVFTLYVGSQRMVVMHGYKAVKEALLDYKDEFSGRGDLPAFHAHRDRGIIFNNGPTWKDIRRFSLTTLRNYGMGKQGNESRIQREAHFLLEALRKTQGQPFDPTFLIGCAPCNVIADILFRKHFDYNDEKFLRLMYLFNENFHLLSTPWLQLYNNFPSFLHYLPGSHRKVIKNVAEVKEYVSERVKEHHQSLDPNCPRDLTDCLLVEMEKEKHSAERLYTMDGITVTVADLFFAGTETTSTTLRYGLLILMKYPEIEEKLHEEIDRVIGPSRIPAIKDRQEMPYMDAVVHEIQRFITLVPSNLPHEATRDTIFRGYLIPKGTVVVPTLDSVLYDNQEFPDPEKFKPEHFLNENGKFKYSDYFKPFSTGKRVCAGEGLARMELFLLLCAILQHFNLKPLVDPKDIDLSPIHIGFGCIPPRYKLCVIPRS
Data set [6] relates to Mus musculus. Briefly: AUC (0 to infinity) in C57BL/6 mouse at 2.5 mg/kg, iv. The format is ADME, organism-based, Plasma. Also on record: time infinity, dose 2.5 mg/kg, route intravenous. The note with it: in vivo. An outline of the steps:
as §1

Another data set has as its target T2, Cytochrome P450 1A2 (Homo sapiens, UniProt P05177).
T2 sequence (P05177 whole entry): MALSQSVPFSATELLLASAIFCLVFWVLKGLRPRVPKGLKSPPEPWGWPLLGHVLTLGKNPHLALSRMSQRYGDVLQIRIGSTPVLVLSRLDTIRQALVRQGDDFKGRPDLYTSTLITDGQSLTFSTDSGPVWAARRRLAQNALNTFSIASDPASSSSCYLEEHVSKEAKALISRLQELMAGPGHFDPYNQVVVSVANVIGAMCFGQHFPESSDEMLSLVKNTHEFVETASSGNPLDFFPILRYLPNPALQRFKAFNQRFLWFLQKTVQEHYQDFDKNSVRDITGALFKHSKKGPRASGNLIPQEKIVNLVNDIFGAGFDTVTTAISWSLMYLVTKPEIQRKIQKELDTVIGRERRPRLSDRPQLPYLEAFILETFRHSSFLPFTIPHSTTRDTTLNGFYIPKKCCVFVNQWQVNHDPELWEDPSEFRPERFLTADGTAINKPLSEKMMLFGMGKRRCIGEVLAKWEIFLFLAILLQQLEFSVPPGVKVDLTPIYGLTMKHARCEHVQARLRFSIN
Briefly: Inhibition of CYP1A2 in human liver microsomes assessed as phenacetin O-deethylation after 20 mins by LC-MS/MS analysis. The format is ADME.

Data set [7] deals with Liver microsome. Briefly: Drug metabolism in human liver microsomes assessed as 2-(5-((4-chlorophenyl)(2-(7-chloroquinolin-4-ylamino)ethylamino)methyl)-1H-tetrazol-1-yl)-2-methylpropan-1-ol level at 5 uM after 1 hr by LC-MS/MS analysis. It is filed as ADME.
The target in the next data set is Cytochrome P450 2D6 (Homo sapiens, UniProt P10635). As to the kind of experiment: Inhibition of CYP2D6 in human liver microsomes assessed as bufuralol 1'-hydroxylation after 20 mins by LC-MS/MS analysis. The format is ADME.
Cytochrome P450 2D6, sequence (P10635 whole entry): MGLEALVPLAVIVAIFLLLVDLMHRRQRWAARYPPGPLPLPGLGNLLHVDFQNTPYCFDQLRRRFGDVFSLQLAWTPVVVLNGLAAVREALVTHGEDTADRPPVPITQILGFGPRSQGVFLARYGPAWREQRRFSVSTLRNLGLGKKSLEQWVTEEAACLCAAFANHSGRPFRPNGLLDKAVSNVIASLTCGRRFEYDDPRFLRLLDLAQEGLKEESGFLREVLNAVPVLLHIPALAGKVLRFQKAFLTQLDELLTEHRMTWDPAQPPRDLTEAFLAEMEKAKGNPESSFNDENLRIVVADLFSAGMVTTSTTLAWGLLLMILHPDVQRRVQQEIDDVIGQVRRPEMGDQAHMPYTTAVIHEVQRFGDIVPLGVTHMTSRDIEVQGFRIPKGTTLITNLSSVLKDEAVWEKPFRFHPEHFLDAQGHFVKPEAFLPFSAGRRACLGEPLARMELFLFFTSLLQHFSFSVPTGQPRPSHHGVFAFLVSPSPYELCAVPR
The subject of data set [8] is Mus musculus. Briefly: AUC (0 to infinity) in C57BL/6 mouse at 40 mg/kg, po. It is filed as ADME, organism-based, Plasma. To be noted: in vivo. Details: time infinity, dose 40 mg/kg, route oral. An outline of the steps: as §1
The target in a further data set is Cytochrome P450 3A4 (Homo sapiens, UniProt P08684). Briefly: Inhibition of CYP3A4 in human liver microsomes assessed as midazolam 1'-hydroxylation and testosterone 6beta-hydroxylation after 20 mins by LC-MS/MS analysis. It is filed as ADME.
Cytochrome P450 3A4, sequence (P08684 whole entry): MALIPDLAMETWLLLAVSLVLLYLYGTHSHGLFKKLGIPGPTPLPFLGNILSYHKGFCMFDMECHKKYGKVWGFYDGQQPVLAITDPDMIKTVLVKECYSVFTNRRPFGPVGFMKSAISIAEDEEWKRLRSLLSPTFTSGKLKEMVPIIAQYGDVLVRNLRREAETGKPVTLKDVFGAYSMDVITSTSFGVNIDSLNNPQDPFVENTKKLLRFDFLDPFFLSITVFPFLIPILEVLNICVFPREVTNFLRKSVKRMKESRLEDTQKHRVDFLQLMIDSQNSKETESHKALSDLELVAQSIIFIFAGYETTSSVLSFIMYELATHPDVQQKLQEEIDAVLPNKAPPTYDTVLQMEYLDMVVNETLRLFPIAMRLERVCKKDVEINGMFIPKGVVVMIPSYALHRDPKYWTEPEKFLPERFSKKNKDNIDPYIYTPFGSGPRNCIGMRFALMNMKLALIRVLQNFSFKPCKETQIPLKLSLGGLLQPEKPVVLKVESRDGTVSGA
Data set [9] in a line: Kinetic solubility of the compound in 0.01 M HCl at pH 2 after 2 hrs by HPLC analysis. The format is physicochemical. To be noted: read-out: Kinetic_solubility.
Data set [10] deals with Plasmodium falciparum. As to the kind of experiment: Antiplasmodial activity against chloroquine-resistant Plasmodium falciparum W2 after 24 hrs by [3H]hypoxanthine incorporation assay. The format is functional, organism-based. A digest of the protocol:
as §2

The target in a further data set is T3, Cytochrome P450 2B6 (Homo sapiens, UniProt P20813).
T3 sequence (P20813 whole entry): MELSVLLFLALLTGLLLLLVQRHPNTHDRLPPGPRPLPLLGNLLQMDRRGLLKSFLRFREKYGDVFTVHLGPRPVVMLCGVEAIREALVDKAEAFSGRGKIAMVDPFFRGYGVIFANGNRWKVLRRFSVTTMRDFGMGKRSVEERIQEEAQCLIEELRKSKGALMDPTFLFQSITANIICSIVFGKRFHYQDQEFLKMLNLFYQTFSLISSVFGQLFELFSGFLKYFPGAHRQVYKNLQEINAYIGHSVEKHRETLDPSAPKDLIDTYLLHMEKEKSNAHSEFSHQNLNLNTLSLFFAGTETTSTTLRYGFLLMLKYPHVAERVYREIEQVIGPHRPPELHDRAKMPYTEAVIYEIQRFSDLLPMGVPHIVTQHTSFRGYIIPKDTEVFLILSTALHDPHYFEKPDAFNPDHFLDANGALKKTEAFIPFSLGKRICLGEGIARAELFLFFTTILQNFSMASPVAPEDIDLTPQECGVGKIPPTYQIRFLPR
Briefly: Inhibition of CYP2B6 in human liver microsomes assessed as bupropion hydroxylation after 20 mins by LC-MS/MS analysis. It is filed as ADME.

Cytochrome P450 2C9, sequence (P11712 whole entry): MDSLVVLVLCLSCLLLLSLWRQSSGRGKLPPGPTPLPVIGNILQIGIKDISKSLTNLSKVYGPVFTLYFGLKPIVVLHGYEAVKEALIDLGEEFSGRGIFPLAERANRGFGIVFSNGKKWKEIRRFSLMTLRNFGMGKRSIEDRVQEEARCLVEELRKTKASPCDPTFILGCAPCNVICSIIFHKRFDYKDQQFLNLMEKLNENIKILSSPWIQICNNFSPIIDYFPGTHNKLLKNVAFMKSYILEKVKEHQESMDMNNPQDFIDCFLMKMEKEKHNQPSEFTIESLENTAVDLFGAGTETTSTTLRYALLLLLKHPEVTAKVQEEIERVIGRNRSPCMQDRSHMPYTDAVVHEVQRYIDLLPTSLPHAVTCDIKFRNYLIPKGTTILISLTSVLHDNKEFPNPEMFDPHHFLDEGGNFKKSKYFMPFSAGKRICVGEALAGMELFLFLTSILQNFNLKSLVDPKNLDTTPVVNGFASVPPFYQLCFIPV

Usually AUC stands for the area under the concentration-time curve, a measure of exposure. Low values mean less exposure, high ones more exposure. The term IC50 denotes the concentration that gives 50% inhibition. For `CC(C)(C)n1nnnc1C(NCCNc1ccnc2cc(Cl)ccc12)c1ccc(Cl)cc1` (configuration not stated), the figures for the exposure (AUC) with Mus musculus [1], with Mus musculus [6] and in the data set on Mus musculus [8] were 221 µmol·min/L, 107 µmol·min/L and 541 µmol·min/L, respectively. Also, the Drug metabolism result (in data set [2]; in the data set with Liver microsome [3]; with Liver microsome [5]; with Liver microsome [7]) was “Active” throughout. Besides, the IC50 on Cytochrome P450 2A6 was greater than 20 µM; in the data set with Plasmodium falciparum [4], 0.002 µM; at Cytochrome P450 2C9 it was 8.91 µM; on Cytochrome P450 2E1, greater than 20 µM; at Cytochrome P450 1A2 it was greater than 20 µM; on Cytochrome P450 2D6, 4 µM. For the same compound, the IC50 is 0.08 µM at Cytochrome P450 3A4, 0.0255 µM in the data set with Plasmodium falciparum [10] and greater than 20 µM at Cytochrome P450 2B6. Also, the solubility kinetic at 2 h in data set [9] was greater than 200 µM.
